TCR CD3 inh: inhibitors of human TCR-CD3 interaction, primary screen, biochemical, fluorescence, TAMRA-labeled TCR probe; T-cell receptor (TCR); 360,000 compounds, 0.37% hits; inhibition, % at 9.4 µM; AID 651800, 2012;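 further: recombinant mutant TCR 2C K166C tagged with TAMRA read by polarization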
ABHD4 inh: ABHD4 inhibitors, primary screen, biochemical, fluorescence polarization, mouse | (Lyso)-N-acylphosphatidylethanolamine lipase (Mus musculus), Q8VD66 | purified mABHD4, FP-Rh probe fluorescence polarization | inhibition, % at 8.92 µM | 370,000 compounds, 0.54% hits;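 active means inhibition exceeding the mean over every tested compound plus 3 SD, cut at about 30% in these data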
Target sequence (Q8VD66 whole entry, looked up): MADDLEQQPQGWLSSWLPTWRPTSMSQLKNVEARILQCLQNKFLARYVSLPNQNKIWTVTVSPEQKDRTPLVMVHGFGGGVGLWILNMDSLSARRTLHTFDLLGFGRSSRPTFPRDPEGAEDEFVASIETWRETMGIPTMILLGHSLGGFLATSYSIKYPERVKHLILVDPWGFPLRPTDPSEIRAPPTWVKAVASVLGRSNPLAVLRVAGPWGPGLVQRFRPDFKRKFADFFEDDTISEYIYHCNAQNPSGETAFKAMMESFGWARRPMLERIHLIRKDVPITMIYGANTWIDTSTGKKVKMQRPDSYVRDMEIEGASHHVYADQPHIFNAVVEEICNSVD
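assay system = mABHD4 protein | compound dosing = single nominal dose of 8.92 µM, 0.89% DMSO final | read-out basis = percent inhibition of probe binding, normalized to plate controls | schedule = Enzyme–compound pre-incubation 45 min, then probe 60 min, both 25 °C | detection = fluorescence polarization, excitation 525 nm, emission 598 nm, BODIPY TMR filters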
rCAG binder: binders of r(CAG) RNA repeats, primary screen, biochemical, fluorescence; 370,000 compounds, 1.3% hits; r(CAG) RNA repeat, TO-PRO-1 dye displacement fluorescence; AID 651821, 2012; inhibition, % at 3 µM;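 active means inhibition above the plate cutoff, the mean of all test compounds on that plate plus 3 SD, cut at about 35% in these data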;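 further: higher means more dye released from RNA so lower well fluorescence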
SIAE inh: human SIAE inhibitors, primary screen, biochemical, fluorescence polarization, FP-Rh probe, 1536-well HTS; Sialate O-acetylesterase (Homo sapiens), Q9HAT2; SIAE FP-Rh probe binding; inhibition, % at 9.66 µM; 370,000 compounds, 0.69% hits; AID 1053197, 2014;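 active means inhibition above a cutoff: mean of compounds within the control limits plus 3 SD of those, cut at about 17% in these data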
HTRA1 inh: HTRA1 serine protease inhibitors, primary screen, biochemical, fluorescence polarization, HTS; recombinant HTRA1, FP-rhodamine activity-based probe; inhibition, % at 5.96 µM; 340,000 compounds, 0.5% hits; AID 504803, 2011; in the data active means inhibition above about 36%
HTRA1 inh conf: HTRA1 protease inhibitors, retest, confirmation, biochemical, fluorescence polarization; inhibition, % at 5.96 µM; 1,600 compounds, 66% hits; recombinant HTRA1, FP-rhodamine activity-based probe; AID 540248, 2011; shares compounds with HTRA1 inh;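 active means mean inhibition over three repeats above a set limit taken from the earlier primary screen, cut at about 37% in these data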;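 further: inhibitors block probe binding so polarization drops and inhibition rises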
BSA TAMRA ctr: compounds interfering with TAMRA-BSA probe, counter-screen for TCR-CD3 interaction inhibitor project, biochemical, fluorescence, TAMRA-labeled BSA; shares compounds with TCR CD3 inh; TAMRA-labeled BSA probe fluorescence counterscreen; inhibition, % at 9.4 µM; 1,200 compounds, 10% hits; AID 652035, 2013; in the data active means inhibition above about 23%
TCR-CD3 conf: TCR-CD3 interaction inhibitors, retest, confirmation, biochemical, fluorescence, TAMRA-labeled TCR probe | shares compounds with TCR CD3 inh | TAMRA-labeled TCR probe fluorescence binding assay | inhibition, % at 9.4 µM | 1,200 compounds, 48% hits
rCAG bind conf: small molecules binding CAG repeat RNA – biochemical, fluorescence, confirmation. shares compounds with rCAG binder. r(CAG) RNA repeat, TO-PRO-1 dye displacement fluorescence. inhibition, % at 3 µM. 4,300 compounds, 70% hits;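 active means inhibition above a per-plate cutoff, the mean inhibition of sample wells plus 3 SD, cut at about 35% in these data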;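 further: loss of TO-PRO-1 fluorescence as compound displaces dye from 1x1 AA loop RNA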
dCAG dye counter: displacement of TO-PRO-1 from CAG DNA duplex, counter-screen for rCAG RNA repeat binder project, biochemical, fluorescence, TO-PRO-1 dye, d(CAG) DNA oligo; shares compounds with rCAG binder; d(CAG) DNA oligo TO-PRO-1 dye displacement; inhibition, % at 3 µM; 4,300 compounds, 94% hits; AID 652068, 2013;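 active means inhibition above its plate's cutoff, the mean test-well inhibition plus 3 SD, cut at about 4.8% in these data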;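 further: hits displace the dye from DNA and so lower well fluorescence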
ABHD4 confirm: ABHD4 inhibitors, retest, confirmation, biochemical, fluorescence polarization, mouse; AID 720658, 2013; 1,800 compounds, 55% hits; purified mABHD4, FP-Rh probe fluorescence polarization; shares compounds with ABHD4 inh; inhibition, % at 8.92 µM;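 active means mean inhibition across replicates above the hit cutoff set in the primary screen, cut at about 30% in these data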
SIAE confirm: human SIAE inhibitors, retest, confirmation, biochemical, fluorescence polarization, FP-Rh probe, triplicate | shares compounds with SIAE inh | SIAE FP-Rh activity-based probe | inhibition, % at 9.66 µM | 2,300 compounds, 13% hits;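 active means mean inhibition of the replicates above the hit cutoff set in the primary screen, cut at about 17% in these data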;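 further: inhibitors lower polarization as more probe stays unbound to SIAE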
Of the large screens only hits and unclear results are named; the others gave an inactive call (follow-up assays come after a bar, where shown). In the library only some 2.5% were active in any assay of this set; here they are far more common. Unless noted, no stated cut-off is given here; in the data, active means inhibition above about 19%; inactive means the rest.

COc1cccc(C(=O)Nc2nnc(SCC(=O)NC3CCCC3)s2)c1	none
CCC1=NN(C(=O)c2ccccc2O)C(O)(c2ccccc2)C1 (stereo unspecified)	TCR CD3 inh 40.2, HTRA1 inh 54.4 | HTRA1 inh conf 65.2 | BSA TAMRA ctr inactive | TCR-CD3 conf 30.2
Cc1ccccc1NC(=O)CN1C(=O)c2ccccc2C1=O	none
Cc1ccc([N+](=O)[O-])cc1-c1[nH]c(-c2ccc(O)c(O)c2)nc1-c1ccccc1	rCAG binder 35, SIAE inh 34, HTRA1 inh 69 | HTRA1 inh conf 85 | rCAG bind conf 37 | dCAG dye counter 19 | SIAE confirm inactive
O=C(N/N=C/c1c(O)n(-c2ccccc2Cl)c(=O)c2ccccc12)C1COc2ccccc2O1 (stereo unspecified)	none (no result: TCR CD3 inh, ABHD4 inh, rCAG binder, SIAE inh)
FC(F)(F)C1=Nc2cccc3cccc(c23)N1	TCR CD3 inh 31, rCAG binder 94, SIAE inh 56, HTRA1 inh 39 | HTRA1 inh conf 85 | BSA TAMRA ctr inactive | TCR-CD3 conf inactive | rCAG bind conf 47 | dCAG dye counter 38 | SIAE confirm inactive
CC(=O)Nc1ccc(NC(=O)C2CC(=O)Nc3ncnn32)cc1 (stereo unspecified)	none
COc1cccc(-c2ccc(C#N)c(OC(=O)c3c(Cl)cccc3Cl)n2)c1	none
O=C(NN1C(=O)/C(=C/c2ccc(O)c(O)c2)SC1=S)c1ccccc1	none
N#C/C(=C/c1ccc(O)c(O)c1)c1nc2ccccc2[nH]1	TCR CD3 inh 36, ABHD4 inh 58, SIAE inh 29, HTRA1 inh 65 | HTRA1 inh conf 94 | BSA TAMRA ctr inactive | TCR-CD3 conf 48 | ABHD4 confirm 65 | SIAE confirm 51
Cc1ccc(-n2c(C)cc(=O)cc2C)c(C)c1	none
O=[N+]([O-])c1ccc(N/N=C/c2ccc[nH]2)cc1	SIAE inh 18, HTRA1 inh 45 | HTRA1 inh conf 57 | SIAE confirm inactive
CC(=O)NC(c1ccc(C)cc1)c1cc(Cl)c2cccnc2c1O (stereo unspecified)	SIAE inh 20, HTRA1 inh 62 | HTRA1 inh conf 76 | SIAE confirm inactive
Oc1c(Br)cc(Br)cc1CNc1cccc2cccnc12	ABHD4 inh 56, SIAE inh 32, HTRA1 inh 70 | HTRA1 inh conf inactive | ABHD4 confirm inactive | SIAE confirm inactive
CN(CC(=O)NCCc1ccc(S(N)(=O)=O)cc1)S(=O)(=O)c1cccc2nsnc12	none
Cc1cc(C)c(S(=O)(=O)NCCn2c(C)cc3ccccc32)c(C)c1	TCR CD3 inh 71, ABHD4 inh 60, SIAE inh 24, HTRA1 inh 66 | HTRA1 inh conf inactive | BSA TAMRA ctr inactive | TCR-CD3 conf inactive | ABHD4 confirm inactive | SIAE confirm inactive
Cc1cccnc1NC(=O)C1CCC1	none (no result: TCR CD3 inh, ABHD4 inh, rCAG binder, SIAE inh)
COCCCNC(=O)CSc1nc2c(sc(=S)n2-c2cc(Cl)ccc2OC)c(=O)[nH]1	none
CC(C)n1cc(CN2CCC(n3nccc3NC(=O)CCCc3ccccc3)CC2)cn1	none
CCOc1cc(N2CCOCC2)c(OCC)cc1NC(C)C(=O)N1CCN(CC)CC1 (stereo unspecified)	TCR CD3 inh 31, ABHD4 inh 41, SIAE inh 27, HTRA1 inh 41 | HTRA1 inh conf inactive | BSA TAMRA ctr inactive | TCR-CD3 conf inactive | SIAE confirm inactive
COCCn1c(-c2ccc(OC)cc2)cnc1SCC(=O)Nc1ccc(OC)cc1OC	none
CCn1c(SCC(=O)Nc2cccc(C(C)=O)c2)nnc1C(C)C	none
CCc1ccc2[nH]c3nc(N/N=C/c4ccc(O)cc4O)nnc3c2c1	rCAG binder 57, SIAE inh 30, HTRA1 inh 61 | HTRA1 inh conf 63 | rCAG bind conf 35 | dCAG dye counter 22 | SIAE confirm 29
CCOC(=O)c1ccc(CC2S/C(=C(\C#N)C(C)=O)NC2=O)cc1 (stereo unspecified)	none
NC1=NC(=O)C(=Cc2ccccc2)S1	none
COc1cc(-c2nc(-c3ccccc3)c(-c3cccs3)[nH]2)cc(OC)c1O	ABHD4 inh 35, SIAE inh 20, HTRA1 inh 43 | HTRA1 inh conf inactive | ABHD4 confirm 44 | SIAE confirm inactive
O=C(NCC1(N2CCOCC2)CCCCC1)c1ccc(S(=O)(=O)Nc2ccccc2F)cc1	none
O=C(COC(=O)c1n[nH]c2ccccc12)Nc1ccc(S(=O)(=O)N2CCCC2)cc1	none
O=C1C=C(Nc2cccc3cccnc23)c2ccccc2C1=O	ABHD4 inh 59, SIAE inh 19, HTRA1 inh 42 | HTRA1 inh conf 39 | ABHD4 confirm inactive | SIAE confirm inactive
O=c1cc(Br)c(O)c(Br)cc1Br	TCR CD3 inh 20.8, ABHD4 inh 31.2 | BSA TAMRA ctr inactive | TCR-CD3 conf inactive | ABHD4 confirm inactive
COc1cc(/C=N/NC(=O)NC23CC4CC(CC(C4)C2)C3)ccc1O	none
Cc1ccc(S(C)(=O)=O)cc1S(=O)(=O)Nc1cccc(Cl)c1	none
O=c1c2ccccc2nc(COc2ccccc2)n1/N=C/c1ccc(O)c(O)c1	ABHD4 inh 36, HTRA1 inh 72 | HTRA1 inh conf 82 | ABHD4 confirm inactive
O=[N+]([O-])c1cc(S(=O)(=O)N2CCCC2)ccc1NN=C1CCCCC1	none
COc1cccc(-n2c(SCc3cc(=O)oc4cc(O)c(O)cc34)nc3ccccc3c2=O)c1	TCR CD3 inh 19, rCAG binder 65, SIAE inh 32, HTRA1 inh 67 | HTRA1 inh conf 76 | BSA TAMRA ctr inactive | TCR-CD3 conf 32 | rCAG bind conf 70 | dCAG dye counter 33 | SIAE confirm inactive

Bioassay records deposited in PubChem by The Scripps Research Institute Molecular Screening Center.
